Calls of active or inactive are those of the source. The rule behind the calls is not given here.
Experiments:
Adenosine receptor A1 = molecular target: T1, Adenosine receptor A1 (Homo sapiens, UniProt P30542); assay: Displacement of [3H]CCPA from human recombinant adenosine A1 receptor expressed in CHO cells; type: cell-based
T1 sequence (P30542 whole entry): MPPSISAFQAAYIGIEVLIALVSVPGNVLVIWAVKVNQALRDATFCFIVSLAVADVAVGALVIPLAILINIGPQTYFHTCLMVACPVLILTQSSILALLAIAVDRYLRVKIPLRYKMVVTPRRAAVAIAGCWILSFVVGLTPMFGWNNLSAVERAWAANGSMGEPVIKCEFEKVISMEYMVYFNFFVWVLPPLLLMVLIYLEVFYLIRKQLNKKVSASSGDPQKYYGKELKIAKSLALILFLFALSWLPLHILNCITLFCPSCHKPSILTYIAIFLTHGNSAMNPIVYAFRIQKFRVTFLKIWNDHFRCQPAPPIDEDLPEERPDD

Adenosine receptor A2a = Adenosine receptor A2a (Homo sapiens, UniProt P29274); assay: Displacement of [3H]NECA from human recombinant adenosine A2A receptor expressed in CHO cells; type: cell-based
Adenosine receptor A2a, sequence (P29274 whole entry): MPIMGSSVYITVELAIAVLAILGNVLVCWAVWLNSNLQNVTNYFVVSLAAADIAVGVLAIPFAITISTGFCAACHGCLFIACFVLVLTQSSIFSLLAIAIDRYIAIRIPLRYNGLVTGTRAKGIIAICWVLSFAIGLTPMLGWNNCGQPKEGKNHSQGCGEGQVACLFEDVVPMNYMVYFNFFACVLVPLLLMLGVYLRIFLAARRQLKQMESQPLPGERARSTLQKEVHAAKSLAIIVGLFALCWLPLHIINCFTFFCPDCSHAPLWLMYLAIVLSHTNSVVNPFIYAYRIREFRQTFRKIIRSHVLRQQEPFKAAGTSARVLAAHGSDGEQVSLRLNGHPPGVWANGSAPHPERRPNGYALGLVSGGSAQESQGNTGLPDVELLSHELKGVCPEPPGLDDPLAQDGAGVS
Method in brief: (§1)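 Competition binding in 96-well microplates with radioligand [3H]NECA on CHO cells stably transfected with human recombinant A2AR or A3R. Ki of unlabeled compound from displacement of specific binding, with 95% confidence intervals.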

Adenosine receptor A3 [1] = molecular target: T2, Adenosine receptor A3 (Homo sapiens, UniProt P0DMS8); assay: Displacement of [3H]NECA from human recombinant adenosine A3 receptor expressed in CHO cells; type: cell-based; method in brief: as §1
T2 sequence (P0DMS8 whole entry): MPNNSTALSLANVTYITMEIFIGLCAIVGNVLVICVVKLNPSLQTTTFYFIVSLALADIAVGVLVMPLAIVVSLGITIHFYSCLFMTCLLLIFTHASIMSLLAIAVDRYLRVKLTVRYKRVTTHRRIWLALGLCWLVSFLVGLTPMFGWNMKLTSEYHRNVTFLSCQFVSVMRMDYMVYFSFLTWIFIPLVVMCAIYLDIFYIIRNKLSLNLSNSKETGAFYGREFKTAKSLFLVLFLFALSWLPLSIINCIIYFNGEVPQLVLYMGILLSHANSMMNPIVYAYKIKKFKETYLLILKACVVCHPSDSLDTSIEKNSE

[2] = molecular target: Adenosine receptors; A1 & A3 (Homo sapiens) (UniProt P30542+P0DMS8); assay: Selectivity ratio of Ki for human recombinant adenosine A1 receptor to Ki for human recombinant adenosine A3 receptor
Method in brief: (§2)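 Selectivity is Ki at human A1R (displacement of [3H]CCPA) or at human A2AR (displacement of [3H]NECA) divided by Ki at human A3R (displacement of [3H]NECA). All receptors stably expressed in CHO cells, competition experiments in 96-well microplates.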

Homo sapiens = organism: Homo sapiens; assay: Selectivity ratio of Ki for human recombinant adenosine A2A receptor to Ki for human recombinant adenosine A3 receptor; method in brief: as §2
Adenosine receptor A3 [3] = molecular target: T2, Adenosine receptor A3; assay: Agonist activity at human recombinant adenosine A3 receptor expressed in CHO cells assessed as nonradiaoactive DELFIA Eu-GTP binding treated for 15 mins before addition of Eu-GTP measured after 45 mins by time-resolved fluorometric method; type: cell-based
[4] = molecular target: T3, Adenosine receptor A3 (Homo sapiens) (UniProt P0DMS8); assay: Agonist activity at human recombinant adenosine A3 receptor expressed in CHO cells assessed as nonradiaoactive DELFIA Eu-GTP binding treated for 15 mins before addition of Eu-GTP measured after 45 mins by time-resolved fluorometric method relative to Cl-IBMECA; type: cell-based; parameters: concentration or dose not given beside the values
T3 sequence (whole entry): T2 sequence (P0DMS8 whole entry)

[5] = molecular target: T3, Adenosine receptor A3 (Homo sapiens); assay: Agonist activity at human recombinant adenosine A3 receptor expressed in CHO cells assessed as nonradiaoactive DELFIA Eu-GTP binding treated for 15 mins before addition of Eu-GTP measured after 45 mins by time-resolved fluorometric method in presence of increasing saponin concentration; type: cell-based
[6] = molecular target: T3, Adenosine receptor A3 (Homo sapiens); assay: Ratio of Cl-IBMECA EC50 to compound EC50 for human recombinant adenosine A3 receptor expressed in CHO cells; type: cell-based

| Compound | Ki (Adenosine receptor A1) | Ki (Adenosine receptor A2a) | Ki (Adenosine receptor A3 [1]) | Ratio Ki [2] | Ratio Ki (Homo sapiens) | EC50 (Adenosine receptor A3 [3]) | Activity [4] | Activity [5] | Ratio EC50 [6] |
| --- | --- | --- | --- | --- | --- | --- | --- | --- | --- |
| CNC(=O)[C@H]1O[C@@H](n2cnc3c(NC)nc(C#Cc4ccccc4)nc32)[C@H](O)[C@@H]1O | 32800 nM | 41700 nM | 0.44 nM | 76500 | 97000 | 151 nM | 100% | inactive | – |
| CNC(=O)[C@H]1O[C@@H](n2cnc3c(NOC)nc(C#Cc4ccc(F)cc4)nc32)[C@H](O)[C@@H]1O | – | – | – | 1600 | 9800 | 210 nM | 100% | inactive | – |
| CNC(=O)[C@H]1O[C@@H](n2cnc3c(NCc4ccc(I)cc4)nc(Cl)nc32)[C@H](O)[C@@H]1O | – | – | – | – | – | 363 nM | – | – | – |
| CONc1nc(C#Cc2ccccn2)nc2c1ncn2[C@@H]1O[C@H](CO)[C@@H](O)[C@H]1O | – | – | – | – | – | – | 9% | – | – |
| CNC(=O)[C@H]1O[C@@H](n2cnc3c(NC)nc(C#Cc4ccc(F)cc4)nc32)[C@H](O)[C@@H]1O | 5310 nM | 12700 nM | 0.43 nM | 12500 | 29500 | 190 nM | 100% | inactive | – |
| CNC(=O)[C@H]1O[C@@H](n2cnc3c(NOC)nc(C#Cc4ccccn4)nc32)[C@H](O)[C@@H]1O | – | – | – | 3600 | 16400 | 52 nM | 100% | inactive | 7 |
| CNC(=O)[C@H]1O[C@@H](n2cnc3c(NOC)nc(C#Cc4ccccc4)nc32)[C@H](O)[C@@H]1O | – | – | – | 4800 | 8600 | 120 nM | 100% | inactive | – |
| CNC(=O)[C@H]1O[C@@H](n2cnc3c(NC)nc(C#Cc4ccccn4)nc32)[C@H](O)[C@@H]1O | 8740 nM | 24300 nM | 0.4 nM | 22000 | 61000 | 46 nM | 100% | inactive | 7 |
| CNc1nc(C#Cc2ccccc2)nc2c1ncn2[C@@H]1O[C@H](CO)[C@@H](O)[C@H]1O | – | – | – | 500 | 2500 | 290 nM | 65% | – | – |
| CONc1nc(C#Cc2ccccc2)nc2c1ncn2[C@@H]1O[C@H](CO)[C@@H](O)[C@H]1O | – | – | 3.8 nM | 300 | 1100 | 320 nM | 55% | – | – |
